# Test results: ChEMBL document CHEMBL4002556, “Acetophenone Monomers from Acronychia trifoliolata” (J Nat Prod, 2016)
# How the values were obtained:
# Assay type in all cases: functional, cell-based
# [1] = Cytotoxicity against human KBVIN cells assessed as growth inhibition after 48 hrs by SRB assay
# Procedure, shortened: (§1)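 Sulforhodamine B (SRB) read-out of antiproliferative effect. IC50 is the concentration giving 50% reduction relative to untreated cells, determined separately for each cell line.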
# A549 = assay: Cytotoxicity against human A549 cells assessed as growth inhibition after 48 hrs by SRB assay; details: A549, 48 h; procedure, shortened: as §1
# KB = assay: Cytotoxicity against human KB cells assessed as growth inhibition after 48 hrs by SRB assay; procedure, shortened: as §1
# MDA-MB-231 = assay: Cytotoxicity against human MDA-MB-231 cells assessed as growth inhibition after 48 hrs by SRB assay; details: MDA-MB-231, 48 h; procedure, shortened: as §1
# MCF7 = assay: Cytotoxicity against human MCF7 cells assessed as growth inhibition after 48 hrs by SRB assay; details: MCF7, 48 h
SMILES,IC50 [1],IC50 (A549),IC50 (KB),IC50 (MDA-MB-231),IC50 (MCF7)
CC(=O)O[C@H]1C(=O)[C@@]2(C)[C@H]([C@H](OC(=O)c3ccccc3)[C@]3(O)C[C@H](OC(=O)[C@H](O)[C@@H](NC(=O)c4ccccc4)c4ccccc4)C(C)=C1C3(C)C)[C@]1(OC(C)=O)CO[C@@H]1C[C@@H]2O [PACLITAXEL],1.9 µM,0.00099 µM,0.0008 µM,,
COc1c(CC=C(C)C)c2c(c(O)c1C(C)=O)CC(O)C(C)(C)O2 (stereo not drawn),39.7 µM,> 40 µM,38.5 µM,> 40 µM,> 40 µM
COc1c(CC=C(C)C)c(O)c2c(c1C(C)=O)OC(C)(C)C(O)C2 (stereo not drawn),> 40 µM,> 40 µM,> 40 µM,> 40 µM,> 40 µM
COc1c2c(c(CC=C(C)C)c(O)c1C(C)=O)OC(C(C)(C)O)C2 (stereo not drawn),> 40 µM,> 40 µM,> 40 µM,> 40 µM,> 40 µM
COc1c2c(c(CC=C(C)C)c(O)c1C(C)=O)OC(C)(C)C(O)C2 (stereo not drawn),19.2 µM,26.6 µM,25.6 µM,> 40 µM,30.8 µM
COc1c(CC=C(C)C)c2c(c(O)c1C(C)=O)CC(C(C)(C)O)O2 (stereo not drawn),> 40 µM,> 40 µM,> 40 µM,> 40 µM,> 40 µM
COc1c2c(c(CCC(C)C)c(O)c1C(C)=O)OC(C)(C)C(O)C2 (stereo not drawn),16.2 µM,19.9 µM,20.4 µM,22.6 µM,19.4 µM
